Activity calls are given as the source filed them.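 Rule for the calls, unless noted: active = inhibition at or above 50% at 10 µM; inactive = inhibition below 50%.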
What was measured:
[1] = inhibitors of TNFa-induced NFkB p65 translocation, primary screen, imaging, HUVEC, MLSMR starter and 10KST1 sets (AID 438;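 active = inhibition above 20% together with a positive visual image hit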;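 note: compound added about 3h40 before a 20 min TNFalpha stimulation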;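 for inhibition: signal is the nuclear over cytoplasmic p65 intensity ratio per well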); conditions: HUVEC TNFa-induced p65 nuclear translocation; cell count: measured here: nuclei count (cytotoxicity indicator), at 2.08 µM; inhibition: at 2 µM, stronger effect = higher value, 0% TNFa-plus-vehicle, 100% no-TNFa wells
[2] = reduction of polyQ htt aggregates in cells – imaging, exon1htt(103Q)mCFP cells, high-content imaging, primary screen (AID 483;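 active = visual image review flags a hit and inhibition of aggregation exceeds 20%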;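 note: compound exposure lasted 3 days before fixation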;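 for nuclei count: percent of the per-plate median nuclei count of sample wells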); conditions: exon1htt(103Q)mCFP cell line, aggregate imaging, at 2 µM; inhibition of aggregation: stronger effect = higher value; nuclei count: measured here: cell count, toxicity
[3] = endothelial E-selectin expression blockers – imaging, HUVEC, immunofluorescence, MLSMR starter and 10KST1 sets, primary screen (AID 487;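 active = visually confirmed hit in the image check and inhibition above 20%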;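 for inhibition: signal is fraction of cell area covered by stained E-selectin grains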;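 for nuclei count: 100% = median nuclei count of all wells on the same plate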); conditions: HUVEC TNFalpha-induced E-selectin immunofluorescence imaging, at 2 µM; inhibition: stronger effect = higher value; nuclei count: measured here: cell number, toxicity
[4] = biological target: Voltage-gated potassium channel subunit beta-2 (Rattus norvegicus) (UniProt P62483); assay: inhibitors of rat Kvbeta2 reductase activity – biochemical, NADPH fluorescence, primary screen (AID 622;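 active = fluorescence slope higher than the sample average by over 3 SD, cut at about -0.22 in these data, passing the limit was not always enough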;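 note: slope of raw intensity against log time taken from 70 to 1610 s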); conditions: recombinant KvBeta, 4-cyanobenzaldehyde reduction, at 10 µM, stronger effect = higher value
[5] = biological target: Voltage-gated potassium channel subunit beta-2 (Rattus norvegicus) (UniProt P62483); assay: enhancers of rat Kvbeta2 NADPH turnover – biochemical, NADPH fluorescence, primary screen (AID 623;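 active = NADPH fluorescence slope more negative than the mean of all samples by about 3 SD, 99.7% confidence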;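 note: fluorescence intensity change per second fitted from 20 to 320 s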); conditions: Recombinant KvBeta, NADPH fluorescence decrease slope, 10 min; at 10 µM; stronger effect = lower value
[6] = biological target: Alpha-2C adrenergic receptor (Homo sapiens) (UniProt P18825); assay: compounds altering alpha2C-coupled GIRK flux – cell-based, HEK293 alpha2C/GIRK1/2, thallium flux, primary screen (AID 624;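 active = fluorescence slope after compound addition differing from the mean of all screened samples at 99.7% confidence, in either direction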;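 note: slope of fluorescence ratio to pre-addition baseline per second over 15 to 24 s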); conditions: thallium flux BTC fluorescence, at 10 µM, actives lie on both sides
[7] = inhibitors of larval lipid processing in zebrafish, primary screen, whole organism, PED6 fluorescence, gall bladder and intestine (AID 686;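 active = a full or partial loss of lipid-probe fluorescence in the fish gall bladder, intestine or both, judged by eye; inactive = no fluorescence loss, or compound toxic to the fish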;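 note: larvae 5 to 7 days old with five fish per well; signal comes from phospholipase A2 cleavage of quenched PED6 carried via bile; overnight exposure to compound and PED6 before scoring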); conditions: Zebrafish larvae PED6 lipid processing, fluorescence scoring; screened at 20 µM (by protocol)
Procedure, shortened: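 Test system – live zebrafish larvae aged 5-7 days, whole organism · Buffer or medium – E3 fish medium · Reagent – quenched phospholipase substrate PED6, 100 nM final, ingested by larvae · Doses – 20 µM single dose · Incubation – overnight compound and PED6 incubation · Technique – visual fluorescence microscopy scoring of gall bladder, gut · Read-out basis – visual per-well fluorescence inhibition score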

[8] = blockers of RIG-like receptor reporter activation – cell-based, Sendai virus stimulus, luciferase, 10K MLSCN set, TLR/RLR signaling modifier project, primary screen (AID 602276); conditions: HEK293 RL24 IRF3 luciferase reporter, at 10 µM, stronger effect = higher value;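 note: firefly luciferase from ISG56 promoter only with Renilla not read in this screen; 0% = Sendai virus plus DMSO and 100% = medium plus DMSO without virus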
[9] = TLR3 IRF3 reporter activation blockers – cell-based, poly I:C stimulus, luciferase, 10K MLSCN set, primary screen (AID 602277;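 active = inhibition of the reporter signal at or above 50%; inactive = inhibition below 50%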); conditions: HEK293-TLR3 RL24 IRF3 luciferase reporter, at 10 µM, stronger effect = higher value

Voltage-gated potassium channel subunit beta-2 (Rattus norvegicus), sequence (P62483 whole entry, looked up): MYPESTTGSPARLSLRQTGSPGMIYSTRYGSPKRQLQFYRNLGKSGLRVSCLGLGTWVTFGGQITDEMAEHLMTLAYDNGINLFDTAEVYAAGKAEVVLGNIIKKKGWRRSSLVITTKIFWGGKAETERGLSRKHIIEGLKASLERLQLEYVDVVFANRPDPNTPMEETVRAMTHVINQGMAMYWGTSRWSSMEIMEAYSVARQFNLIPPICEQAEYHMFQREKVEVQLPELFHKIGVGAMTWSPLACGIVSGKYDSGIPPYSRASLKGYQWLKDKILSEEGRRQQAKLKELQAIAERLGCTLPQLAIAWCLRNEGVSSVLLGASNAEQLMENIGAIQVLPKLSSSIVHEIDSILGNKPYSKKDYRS
Alpha-2C adrenergic receptor (Homo sapiens), sequence (P18825 whole entry, looked up): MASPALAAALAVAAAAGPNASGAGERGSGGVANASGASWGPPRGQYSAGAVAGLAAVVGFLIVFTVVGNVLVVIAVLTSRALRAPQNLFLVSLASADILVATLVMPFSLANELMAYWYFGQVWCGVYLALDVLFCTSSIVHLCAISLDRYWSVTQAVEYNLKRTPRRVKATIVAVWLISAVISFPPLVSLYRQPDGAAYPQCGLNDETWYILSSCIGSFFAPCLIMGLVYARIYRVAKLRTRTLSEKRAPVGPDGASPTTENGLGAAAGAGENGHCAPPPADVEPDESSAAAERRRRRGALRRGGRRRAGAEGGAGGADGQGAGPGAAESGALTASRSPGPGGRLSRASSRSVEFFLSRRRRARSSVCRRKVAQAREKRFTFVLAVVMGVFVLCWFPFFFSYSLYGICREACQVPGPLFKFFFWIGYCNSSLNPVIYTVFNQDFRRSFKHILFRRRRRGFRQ

SMILES | cell count [1] | inhibition [1] | inhibition of aggregation [2] | nuclei count [2] | inhibition [3] | nuclei count [3] | fluorescence slope [4] | NADPH fluorescence slope [5] | slope [6] | outcome [7] | inhibition [8] | inhibition [9]
COc1cc(NC(=O)Nc2cccc(C(C)=O)c2)cc(OC)c1OC | 674 | -9.3% (inactive) | -22% (inactive) | 99.7% | -136% (inactive) | 97.7% | -0.438 (inactive) | -4.1e-05 (inactive) | 0.00508 (inactive) | inactive | 14% (inactive) | 12.9% (inactive)
O=P(CCNCc1ccco1)(c1ccccc1)c1ccccc1 | 322 | 9.5% (inactive) | -14.2% (inactive) | 107% | 1.5% (inactive) | 112% | -0.382 (inactive) | -2.4e-05 (inactive) | 0.00716 (inactive) | inactive | 139% (active) | 91.3% (active)
CC1(C)CC(=O)C2=C(C1)Nc1ccccc1N=C2 | 759 | -6.9% (inactive) | 11.9% (inactive) | 104% | 40.8% (inactive) | 94.5% | -0.483 (inactive) | -5.6e-05 (inactive) | 0.00436 (inactive) | inactive | -4.26% (inactive) | -38.2% (inactive)
COC(=O)c1ccc2c(=O)n(NC(C)=O)c(=S)[nH]c2c1 | 627 | 8.7% (inactive) | -5% (inactive) | 108% | -73.1% (inactive) | 114% | -0.367 (inactive) | -6.6e-05 (inactive) | 0.00487 (inactive) | inactive | 2.98% (inactive) | -0.555% (inactive)
O=C(O)COc1cccc(NC(=O)C2CCCO2)c1 (stereo not drawn) | 308 | -7% (inactive) | 0.8% (inactive) | 97.2% | -14.3% (inactive) | 90% | -0.471 (inactive) | 1.1e-05 (inactive) | 0.00558 (inactive) | inactive | -6.85% (inactive) | -4.06% (inactive)
COc1cccc(N2CCN(CC(=O)c3c[nH]c4ccc(OC)cc34)CC2C)c1 (stereo not drawn) | 508 | -6.7% (inactive) | 6% (inactive) | 85.4% | -36.3% (inactive) | 103% | -0.368 (inactive) | -3.9e-05 (inactive) | 0.00529 (inactive) | inactive | 12.4% (inactive) | 16% (inactive)
CNC(=O)c1ccc2nc(NC(C)=O)sc2c1 | 382 | -10.3% (inactive) | 4.1% (inactive) | 74.6% | 13.2% (inactive) | 56.8% | -0.327 (inactive) | -6.5e-05 (inactive) | 0.00564 (inactive) | inactive | -11.9% (inactive) | -21.9% (inactive)
O=C(O)c1ccc(NC(=O)c2cccs2)cc1 | 464 | 1.2% (inactive) | 6.1% (inactive) | 89.3% | -75.3% (inactive) | 117% | -0.362 (inactive) | -2.7e-05 (inactive) | 0.00441 (inactive) | inactive | 9.12% (inactive) | 13.8% (inactive)
Cc1ccc(C)n1-c1ccc(-n2cnnn2)cc1 | 572 | -1.6% (inactive) | -8.3% (inactive) | 86.5% | -24.4% (inactive) | 50.8% | -0.366 (inactive) | -5.9e-05 (inactive) | 0.00396 (inactive) | inactive | 8.71% (inactive) | 9.74% (inactive)
Cc1onc(-c2c(F)cccc2Cl)c1C(=O)Nc1nc2c(s1)CCCC2 | 250 | 5.1% (inactive) | 14.6% (inactive) | 101% | 38.1% (inactive) | 77.9% | -0.467 (inactive) | -9.4e-06 (inactive) | 0.00615 (inactive) | inactive | -235% (inactive) | 99.1% (active)
CCc1ccc2[nH]c(=O)c(C(c3nnnn3CC3CCCO3)N3CCN4CCCC4C3)cc2c1 (stereo not drawn) | 314 | 12.3% (inactive) | -16.9% (inactive) | 107% | 13.9% (inactive) | 102% | -0.382 (inactive) | -5.9e-05 (inactive) | 0.00534 (inactive) | inactive | 9.53% (inactive) | 4.74% (inactive)
Cn1c(C(=O)NCc2cccnc2)cc2sccc21 | 560 | -4.9% (inactive) | 1.2% (inactive) | 104% | -25% (inactive) | 110% | -0.436 (inactive) | 3.4e-05 (inactive) | 0.00497 (inactive) | inactive | -11.9% (inactive) | -21.5% (inactive)
CCOC(=O)c1cc(-c2ccccc2)sc1N | 389 | -0.7% (inactive) | 3.4% (inactive) | 102% | -104% (inactive) | 107% | -0.351 (inactive) | -2e-05 (inactive) | 0.0052 (inactive) | inactive | -40.8% (inactive) | -102% (inactive)
Cc1occc1-c1nnc(SCC(=O)N2CCOCC2)n1Cc1ccco1 | 382 | 3% (inactive) | -5.6% (inactive) | 82.5% | -41% (inactive) | 107% | -0.371 (inactive) | -5e-05 (inactive) | 0.00496 (inactive) | inactive | 8.29% (inactive) | 12.6% (inactive)

— PubChem BioAssay
